Measurements as given in ChEMBL document CHEMBL2176886, “Anti-AIDS agents 90. novel C-28 modified bevirimat analogues as potent HIV maturation inhibitors” (J Med Chem, 2012).
Calls of active or inactive are those of the source. The calls are words filed in the database; no cut-off is given here.

How the values were obtained:
[1] = system: Human immunodeficiency virus 1; assay: Antiviral activity against HIV1 infected in human TZM-bl cells assessed as reduction of viral entry after 48 hrs by luciferase reporter gene assay; format: functional, organism-based
Procedure, shortened: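 Single-round infection of TZM-bl cells (HeLa clone expressing CD4/CCR5 with HIV-1 LTR-driven firefly luciferase) with HIV-1 at 200 TCID50 mixed with test samples. After 48 h, medium was replaced with Bright-Glo reagent and luminescence read. IC50 is the concentration giving 50% RLU reduction versus virus-control wells after background subtraction.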

[2] = system: Human immunodeficiency virus 1; assay: Antiviral activity against HIV1 NL4-3 infected in human MT4 cells assessed as p24 antigen level at 10 uM after 4 days by ELISA; format: functional, organism-based
MT4 = assay: Cytotoxicity against human MT4 cells after 2 days; format: cell-based; details: mt4, 48 h
[3] = Therapeutic index, ratio of CC50 for human MT4 cells to IC50 for HIV-1 NL4-3; format: cell-based; details: read-out: Ratio CC50/IC50
Procedure, shortened: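 TI calculated as CC50 (mock-infected MT-4 growth, 2 days) divided by IC50 (HIV-1 NL4-3 replication in MT-4 cells, p24 ELISA at day 4).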

[4] = system: Human immunodeficiency virus 1; assay: Antiviral activity against HIV1 NL4-3 infected in human MT4 cells assessed as p24 antigen level after 4 days by ELISA; format: functional, organism-based; details: Human immunodeficiency virus 1, NL4-3, MT4, 96 h
Procedure, shortened: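 MT-4 cells infected with HIV-1 NL4-3 variants at MOI 0.01; supernatants harvested day 4 post-infection for p24 antigen capture ELISA. IC50 is the concentration inhibiting replication by 50%; values are averages of at least three separate experiments.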

Row | SMILES | Activity [1] | Activity [2] | CC50 (MT4) | selectivity ratio [3] | IC50 [4]
1 | C=C(C)[C@@H]1CC[C@]2(C(=O)OCCOCCOCCOCCO)CC[C@]3(C)[C@H](CC[C@@H]4[C@@]5(C)CC[C@H](O)C(C)(C)[C@@H]5CC[C@]43C)[C@@H]12 | inactive | inactive |  |  | 
2 | C=C(C)[C@@H]1CC[C@]2(C(=O)N3CCC(CCCC(=O)NC)CC3)CC[C@]3(C)[C@H](CC[C@@H]4[C@@]5(C)CC[C@H](O)C(C)(C)[C@@H]5CC[C@]43C)[C@@H]12 | inactive | inactive |  |  | 
3 | C#CCOC(=O)[C@]12CC[C@@H](C(=C)C)[C@@H]1[C@H]1CC[C@@H]3[C@@]4(C)CC[C@H](OC(=O)CC(C)(C)C(=O)O)C(C)(C)[C@@H]4CC[C@@]3(C)[C@]1(C)CC2 | inactive |  | 15300 nM | 226 | 67 nM
4 | C=C(C)[C@@H]1CC[C@]2(C(=O)OCCCCCCCC)CC[C@]3(C)[C@H](CC[C@@H]4[C@@]5(C)CC[C@H](O)C(C)(C)[C@@H]5CC[C@]43C)[C@@H]12 | inactive | inactive |  |  | 
5 | C=C(C)[C@@H]1CC[C@]2(C(=O)N3CCN(CCCCC(=O)O)CC3)CC[C@]3(C)[C@H](CC[C@@H]4[C@@]5(C)CC[C@H](O)C(C)(C)[C@@H]5CC[C@]43C)[C@@H]12 | inactive | inactive |  |  | 
6 | C=C(C)[C@@H]1CC[C@]2(C(=O)OCc3cn([C@H]4C[C@H](n5cc(C)c(=O)[nH]c5=O)O[C@@H]4CO)nn3)CC[C@]3(C)[C@H](CC[C@@H]4[C@@]5(C)CC[C@H](OC(=O)CC(C)(C)C(=O)O)C(C)(C)[C@@H]5CC[C@]43C)[C@@H]12 | inactive |  | 11000 nM | 101 | 100 nM
7 | C=C(C)[C@@H]1CC[C@]2(C(=O)O)CC[C@]3(C)[C@H](CC[C@@H]4[C@@]5(C)CC[C@H](O)C(C)(C)[C@@H]5CC[C@]43C)[C@@H]12 | Active |  |  |  | 
8 | C=C(C)[C@@H]1CC[C@]2(C(=O)OCOC)CC[C@]3(C)[C@H](CC[C@@H]4[C@@]5(C)CC[C@H](OC(=O)CC(C)(C)C(=O)O)C(C)(C)[C@@H]5CC[C@]43C)[C@@H]12 | inactive |  | 12400 nM | 70.9 | 170 nM
9 | C=C(C)[C@@H]1CC[C@]2(C(=O)OCCOCCOCCOCCOC(=O)CC(C)(C)C(=O)O)CC[C@]3(C)[C@H](CC[C@@H]4[C@@]5(C)CC[C@H](OC(=O)CC(C)(C)C(=O)O)C(C)(C)[C@@H]5CC[C@]43C)[C@@H]12 | inactive |  | 8900 nM | 111 | 79 nM
10 | C=C(C)[C@@H]1CC[C@]2(C(=O)N3CCC(CCCC(=O)NC)CC3)CC[C@]3(C)[C@H](CC[C@@H]4[C@@]5(C)CC[C@H](OC(=O)CC(C)(C)C(=O)O)C(C)(C)[C@@H]5CC[C@]43C)[C@@H]12 | inactive |  | > 13300 nM | > 55.5 | 240 nM
11 | C=C(C)[C@@H]1CC[C@]2(C(=O)OCOCCOC)CC[C@]3(C)[C@H](CC[C@@H]4[C@@]5(C)CC[C@H](OCOCCOC)C(C)(C)[C@@H]5CC[C@]43C)[C@@H]12 | inactive | inactive |  |  | 
12 | C=C(C)[C@@H]1CC[C@]2(C(=O)OCOCCOC)CC[C@]3(C)[C@H](CC[C@@H]4[C@@]5(C)CC[C@H](O)C(C)(C)[C@@H]5CC[C@]43C)[C@@H]12 | inactive | inactive |  |  | 
13 | C=C(C)[C@@H]1CC[C@]2(C(=O)N3CCC(CCCC(=O)N4CCOCC4)CC3)CC[C@]3(C)[C@H](CC[C@@H]4[C@@]5(C)CC[C@H](OC(=O)CC(C)(C)C(=O)O)C(C)(C)[C@@H]5CC[C@]43C)[C@@H]12 | inactive |  | 10900 nM | 156 | 70 nM
14 | C=C(C)[C@@H]1CC[C@]2(C(=O)O)CC[C@]3(C)[C@H](CC[C@@H]4[C@@]5(C)CC[C@H](OCOCCOC)C(C)(C)[C@@H]5CC[C@]43C)[C@@H]12 | inactive | inactive |  |  | 
15 | C=C(C)[C@@H]1CC[C@]2(C(=O)OCOC)CC[C@]3(C)[C@H](CC[C@@H]4[C@@]5(C)CC[C@H](O)C(C)(C)[C@@H]5CC[C@]43C)[C@@H]12 | inactive | inactive |  |  | 
16 | C=C(C)[C@@H]1CC[C@]2(C(=O)ON3C(=O)CCC3=O)CC[C@]3(C)[C@H](CC[C@@H]4[C@@]5(C)CC[C@H](OC(=O)CC(C)(C)C(=O)O)C(C)(C)[C@@H]5CC[C@]43C)[C@@H]12 | inactive |  | 11000 nM | 86.2 | 130 nM
17 | C=C(C)[C@@H]1CC[C@]2(C(=O)OCCCc3ccccc3)CC[C@]3(C)[C@H](CC[C@@H]4[C@@]5(C)CC[C@H](O)C(C)(C)[C@@H]5CC[C@]43C)[C@@H]12 | inactive | inactive |  |  | 
18 | C=C(C)[C@@H]1CC[C@]2(C(=O)OCCCCCCCC)CC[C@]3(C)[C@H](CC[C@@H]4[C@@]5(C)CC[C@H](OC(=O)CC(C)(C)C(=O)O)C(C)(C)[C@@H]5CC[C@]43C)[C@@H]12 | inactive | inactive |  |  | 
19 | C=C(C)[C@@H]1CC[C@]2(C(=O)OCOC)CC[C@]3(C)[C@H](CC[C@@H]4[C@@]5(C)CC[C@H](OCOC)C(C)(C)[C@@H]5CC[C@]43C)[C@@H]12 | inactive | inactive |  |  | 
20 | C=C(C)[C@@H]1CC[C@]2(C(=O)N3CCC(CCCC(=O)NCCN4CCOCC4)CC3)CC[C@]3(C)[C@H](CC[C@@H]4[C@@]5(C)CC[C@H](O)C(C)(C)[C@@H]5CC[C@]43C)[C@@H]12 | inactive | inactive |  |  | 
21 | C=C(C)[C@@H]1CC[C@]2(C(=O)N3CCC(CCCC(=O)N4CCOCC4)CC3)CC[C@]3(C)[C@H](CC[C@@H]4[C@@]5(C)CC[C@H](O)C(C)(C)[C@@H]5CC[C@]43C)[C@@H]12 | inactive | inactive |  |  | 
22 | C=C(C)[C@@H]1CC[C@]2(C(=O)N3CCN(CCCC(=O)O)CC3)CC[C@]3(C)[C@H](CC[C@@H]4[C@@]5(C)CC[C@H](O)C(C)(C)[C@@H]5CC[C@]43C)[C@@H]12 | inactive | inactive |  |  | 
23 | C=C(C)[C@@H]1CC[C@]2(C(=O)O)CC[C@]3(C)[C@H](CC[C@@H]4[C@@]5(C)CC[C@H](OCOC)C(C)(C)[C@@H]5CC[C@]43C)[C@@H]12 | inactive | inactive |  |  | 
24 | C=C(C)[C@@H]1CC[C@]2(C(=O)ON3C(=O)CCC3=O)CC[C@]3(C)[C@H](CC[C@@H]4[C@@]5(C)CC[C@H](O)C(C)(C)[C@@H]5CC[C@]43C)[C@@H]12 | inactive | inactive |  |  | 
25 | C=C(C)[C@@H]1CC[C@]2(C(=O)N3CCC(CCCC(=O)NCCCN4CCOCC4)CC3)CC[C@]3(C)[C@H](CC[C@@H]4[C@@]5(C)CC[C@H](O)C(C)(C)[C@@H]5CC[C@]43C)[C@@H]12 | inactive | inactive |  |  | 
26 | C=C(C)[C@@H]1CC[C@]2(C(=O)OCCCCCC(=O)OCC)CC[C@]3(C)[C@H](CC[C@@H]4[C@@]5(C)CC[C@H](O)C(C)(C)[C@@H]5CC[C@]43C)[C@@H]12 | inactive | inactive |  |  | 
27 | C#CCOC(=O)[C@]12CC[C@@H](C(=C)C)[C@@H]1[C@H]1CC[C@@H]3[C@@]4(C)CC[C@H](O)C(C)(C)[C@@H]4CC[C@@]3(C)[C@]1(C)CC2 | inactive | inactive |  |  | 
